KCNK3 block – human KCNK3 channel inhibition, primary screen. 0.84% of 340,000 active. AID 602410. B-score at 10 µM. O14649. CHO-KCNK3 thallium flux, FluxOR fluorescence; active compounds read low;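 active = B-score under library mean minus 4 SD, starting fluorescence ratio at most library mean plus 5 SD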;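 note: more negative B-score means stronger inhibition of thallium flux through KCNK3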
KCNQ1 act – human KCNQ1 channel potentiation or activation. CHO-K1 KCNQ1, thallium flux FluxOR fluorescence; active compounds read high. P51787. 0.35% of 310,000 active. AID 2648. B-score at 10 µM;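 active = fluorescence ratio B-score, a plate-corrected score, at least three library SD, with initial intensity B-score within 5 SD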
Target sequence (P51787 whole entry, looked up): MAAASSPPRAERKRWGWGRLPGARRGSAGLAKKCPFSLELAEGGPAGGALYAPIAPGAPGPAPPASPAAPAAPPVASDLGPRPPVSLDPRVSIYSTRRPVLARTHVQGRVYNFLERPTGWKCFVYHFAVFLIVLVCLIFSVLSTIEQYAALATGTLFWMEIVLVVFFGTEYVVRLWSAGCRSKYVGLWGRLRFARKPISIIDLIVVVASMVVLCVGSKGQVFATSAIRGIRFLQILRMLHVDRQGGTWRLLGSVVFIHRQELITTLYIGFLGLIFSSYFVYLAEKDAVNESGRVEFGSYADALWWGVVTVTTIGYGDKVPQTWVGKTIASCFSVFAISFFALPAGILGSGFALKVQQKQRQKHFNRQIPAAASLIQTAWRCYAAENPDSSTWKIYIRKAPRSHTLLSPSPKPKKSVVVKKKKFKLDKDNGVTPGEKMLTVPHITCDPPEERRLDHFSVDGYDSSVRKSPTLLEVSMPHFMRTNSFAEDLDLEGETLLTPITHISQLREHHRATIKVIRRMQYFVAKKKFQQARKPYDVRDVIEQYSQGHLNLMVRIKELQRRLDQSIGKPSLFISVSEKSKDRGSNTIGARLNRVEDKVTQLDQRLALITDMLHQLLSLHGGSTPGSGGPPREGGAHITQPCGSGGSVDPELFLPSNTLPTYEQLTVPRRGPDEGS
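assay system = CHO-K1 cells stably expressing KCNQ1 | medium = assay buffer, equal DMSO in all wells | timing = 37 °C overnight plating, 90-min dark dye load, 20-min compound pretreatment | measured by = kinetic FluxOR thallium fluorescence, 10-s 1-Hz baseline, 110-s post-stimulus read | measure = fluorescence change relative to baseline, converted to B score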
hERG rescue – hERG (human) protection from proarrhythmic block; 0.51% of 310,000 active; CHO-hERG, FluxOR thallium flux, dofetilide IC70 present; activation (rescue from dofetilide block), less the hit threshold, % at 10 µM;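 active = activation above the mean of controls blocked by dofetilide plus 5 SD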;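 note: thallium influx through hERG after potassium depolarization seen as dye fluorescence rise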
KCNK9 inh – human KCNK9 channel inhibition. B-score at 10 µM. Q9NPC2. HEK293 KCNK9, FluxOR thallium flux fluorescence; active compounds read low. 1.2% of 310,000 active. AID 488922;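 active = ratio B-score over 3 SD below the library mean, with starting fluorescence within 5 SD of its mean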;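 note: negative B-score means less thallium flux so channel inhibition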
KCNQ1 inh – inhibitors of human KCNQ1 potassium channel. P51787. 1.3% of 310,000 active. B-score at 10 µM. CHO-K1 KCNQ1, FluxOR thallium flux fluorescence; active compounds read high;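 active = compounds whose thallium flux B-score, printed positive for inhibition, exceeds three library SD while starting fluorescence stays within three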;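 note: channel opened by potassium depolarization with thallium stimulus after 20 min compound exposure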
KCC2 mod – modulates chloride dependent transport by human KCC2 | B-score of Tl+ flux slope (higher = more flux/activation; lower = inhibition) at 10 µM | 2.2% of 190,000 active | KCC2 cells, thallium flux FluoZin-2 fluorescence | Q9H2X9 | AID 1456;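 active = thallium flux slope and its plate-corrected score both differing from the plate sample mean at a set confidence after two filtering rounds, in either direction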;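 note: slope of fluorescence scaled to starting intensity during 10 to 20 s after thallium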
KCNK9 inh conf – human KCNK9 inhibitor confirmation; HEK293 KCNK9 cells, FluxOR thallium flux fluorescence; inhibition, % at 10 µM; 43% of 4,900 active; shares compounds with KCNK9 inh;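 active = thallium signal inhibited by more than 5 SD of the compound-free buffer control wells, on both duplicate plates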;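 note: 0% = assay buffer control wells without compound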
Kir2-1 spec – selectivity of KCNK9 modulators against mouse Kir2.1; AID 492993; inhibition, % at 10 µM; shares compounds with KCNK9 inh; Kir2.1 cells, FluxOR thallium flux fluorescence; 4% of 4,900 active;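 active = thallium signal drop more than 5 SD beyond the mean of the no-compound control wells, seen in both duplicate plates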;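 note: signal is fluorescence rise after thallium addition divided by baseline fluorescence; plate controls were assay buffer only for no effect and full block by chlorpromazine control for full effect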
HEK293 Tl ctr – second check of KCNK9 modulator effects in non-induced HEK293 cells; shares compounds with KCNK9 inh; FluxOR thallium flux; inhibition, % at 10 µM; 40% of 4,900 active; AID 492997;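 active = thallium signal drop beyond 5 SD of the untreated control mean, on both duplicate plates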;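 note: plate controls were buffer only IC0 wells for no effect and SID17386958 at its maximal inhibitory level for full effect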
* = called active by the depositor; i = inactive; . = no result given. A selection: hits, their analogues and other compounds. The true share with any hit is near 4.1%.

SMILES | KCNK3 block | KCNQ1 act | hERG rescue | KCNK9 inh | KCNQ1 inh | KCC2 mod | KCNK9 inh conf | Kir2-1 spec | HEK293 Tl ctr
COc1ccc(CC(=O)Nc2cc3oc4ccccc4c3cc2OC)cc1 | i | i | -10 | i | i | 0.018 | . | . | .
O=C(CN(Cc1ccccc1)S(=O)(=O)c1cccc(C(F)(F)F)c1)NC1CCCCC1 | i | i | -10 | i | i | 0.49 | . | . | .
CC(=O)C1=C(C)NC(SCC(=O)c2cc(Cl)ccc2Cl)=C(C#N)C1c1ccco1 (centres undefined) | -14* | i | -6 | -14* | 11* | . | 74%* | i | 35%*
OCC1(Cc2ccccc2C(F)(F)F)CCN(Cc2ccccc2)CC1 | i | i | -17 | i | i | -0.56 | i | i | i
Cc1ccc(S(=O)(=O)CNC(=O)c2ccccc2)cc1 | i | i | -1 | i | i | . | . | . | .
CCn1c(-c2ccccc2)c[nH]c1=S | i | i | -9 | i | i | 0.063 | . | . | .
COc1cccc(/C(C)=N/N=C(\C)c2cccc(OC)c2)c1 | i | i | -6 | -14* | i | . | 60%* | i | i
OC(COC(c1ccccc1)c1ccccc1)CN1CCc2ccccc2C1 (centres undefined) | i | i | -7 | i | i | -0.87 | . | . | .
CC(C)(C)c1ccc(Cn2c(=N)n(CC(O)c3ccco3)c3ccccc32)cc1 (centres undefined) | -12* | i | -32 | -11* | 9* | . | 40%* | 43%* | 26%*
CCn1c(N2CCN(S(=O)(=O)c3ccc(F)cc3)CC2)nc2ccccc21 | i | i | -6 | i | i | -1.1 | . | . | .
Cc1ccc(NC(=O)CN2C(=O)S/C(=C\c3cc(C)n(-c4ccc(C(=O)O)cc4)c3C)C2=O)cc1 | i | i | -12 | i | i | 0.066 | i | i | i
COc1ccccc1NC(=O)C(=O)NCC(c1ccco1)N1CCc2ccccc2C1 (centres undefined) | i | i | -6 | i | i | . | i | i | i
CC(=O)Oc1c(S(=O)(=O)c2ccc(C)cc2)c(C)nn1C(C)(C)C | i | i | -15 | i | i | 0.76 | . | . | .
CC(C)[C@H](NC(=O)c1ccc([N+](=O)[O-])cc1Cl)C(=O)N1CCN(C/C=C/c2ccccc2)CC1 | i | . | . | . | . | . | . | . | .
Cc1ccccc1N=Nc1c(C)[nH]n(-c2ccccc2)c1=O | . | . | . | . | . | 0.9 | . | . | .
CCS(=O)(=O)N1CCN(C(=O)c2cc(OC)cc(OC)c2)CC1 | i | i | 2 | i | i | . | . | . | .
C=CCSc1nc(-c2ccc(OC)cc2)c(C#N)c(=O)n1CC=C | i | i | -8 | -8.7* | i | -1.3 | i | i | i
O=C(CN1CCN(S(=O)(=O)c2ccc(Cl)s2)CC1)N1CCOCC1 | i | i | -3 | i | i | -0.98 | . | . | .
O=c1[nH]c(CN2CCCCC2)nc2c1C1(CCCCC1)Cc1ccccc1-2 | i | i | -3 | i | i | -0.77 | . | . | .
CC(NC(=O)CCCCCCN1C(=O)c2ccccc2C1=O)c1ccc2c(c1)CCCC2 (centres undefined) | i | i | -4 | i | i | -2.2 | i | i | i
Cc1sc2ncnc(N3CCC(C(=O)Nc4sc5c(c4C(N)=O)CCC(C)C5)CC3)c2c1C (centres undefined) | i | . | . | . | . | . | . | . | .
CCn1c(=O)c(C(=O)NNC(=O)Cc2ccccc2)c(O)c2ccccc21 | i | i | -4 | i | i | . | . | . | .
C=CCSc1nnc(-c2sc(-c3ccccc3)nc2C)n1C | i | i | -11 | i | i | . | . | . | .
O=c1nc(SCc2ccc(Cl)cc2)nc(-c2ccccc2)[nH]1 | i | i | -8 | i | i | -1.4 | i | i | i
O=C(Cn1cnc2cc([N+](=O)[O-])ccc2c1=O)Nc1ccccc1-c1ccccc1 | i | i | -6 | i | i | 0.14 | . | . | .
SMILES | KCNK3 block | KCNQ1 act | hERG rescue | KCNK9 inh | KCNQ1 inh | KCC2 mod | KCNK9 inh conf | Kir2-1 spec | HEK293 Tl ctr
O=C(CN1CCN(c2ccccc2)CC1)Nc1ccc2c(c1)CCC2 | i | i | -10 | i | i | -0.059 | i | i | i
CCN(C[C@H]1N[C@@](Cc2ccccc2)(C(=O)OC)[C@H]2C(=O)N(Cc3ccccc3)C(=O)[C@@H]12)C(=O)C1CCCCC1 | i | . | . | . | . | . | . | . | .
CCC(C)(C)c1ccc(OCCCC[n+]2cccc(C)c2)c(C(C)(C)CC)c1 | i | i | -29 | -9.4* | 10* | 0.84 | 38%* | 66%* | 28%*
Cc1ccc(SCC(=O)O/N=C(\N)c2cccc([N+](=O)[O-])c2)cc1 | i | i | -8 | i | i | . | i | i | 28%*
Cn1c(CNC(=O)C2CCC(=O)N(CCc3cccc(F)c3)C2)nc2ccccc21 (centres undefined) | i | i | -5 | i | i | . | . | . | .
Cc1ccccc1Nc1scc(-c2ccc(Cl)cc2)[n+]1-c1ccccc1C | i | i | -17 | -8.4* | i | -0.41 | 62%* | i | i
Cc1nc(S/C(=C/c2ccc(-c3cc(Cl)ccc3C)o2)C(=O)O)n[nH]1 | i | i | -10 | i | 8* | . | i | i | 36%*
COc1cnc(SCc2ccc(Cl)cc2Cl)nc1Cl | i | i | -6 | i | i | 0.021 | i | i | 30%*
COc1ccc(/C=C/C(=O)OCC(=O)Nc2cccc(S(=O)(=O)NC3=NCCCCC3)c2)cc1 | i | . | . | . | . | . | . | . | .
O=c1sc(N2CCN(c3ccc(F)cc3)CC2)nc2ccsc12 | i | i | -4 | i | i | 0.089 | . | . | .
O=C(Nc1ccc(C(F)(F)F)cc1Cl)c1ccc(Cn2cc(Br)cn2)o1 | i | i | -2 | -12* | i | . | 37%* | i | 46%*
c1cnc2ccc(C(c3nnnn3C3CCCC3)N3CCN(c4nc5ccccc5s4)CC3)cc2c1 (centres undefined) | -9.1* | i | -8 | -9.2* | i | -3.3 | i | i | 40%*
CCCCOc1ccccc1NC(=O)c1scc2c1OCCO2 | i | i | -20 | -12* | i | -0.16 | 48%* | i | 36%*

Screens as filed in PubChem.
